Read-outs that look alike come from different tables or passages of the source.
Legend:
human CB2 receptors = details: cited from earlier work
rat CB2 receptors [1] = details: cited from earlier work
[2] = system: rats with spinal nerve ligation; test: Tactile allodynia, lumbar 5-6 spinal nerve ligation neuropathic pain model; format: in vivo, rat; details: for Effect on tactile allodynia: several doses
Method in brief: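 Male Sprague-Dawley rats (120–150 g). Under isoflurane in 100% O2, the left L6 transverse process was removed and the left L5 and L6 spinal nerves were tightly ligated with 6-0 silk. Neuropathy was confirmed by daily von Frey paw-withdrawal thresholds after ≥30 min acclimation on wire mesh. Compounds were given IP; AM630 (5 mg/kg IP) was given 15 min before the test compound. n = 6–12 per group.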

human CB2 receptor [3] = biological target: T1, human CB2 receptor (Homo sapiens, UniProt P34972); details: cited from earlier work
human CB2 receptor [4] = biological target: T1, human CB2 receptor; details: cited from earlier work; remark: listed apart in the source
human CB2 receptor [5] = biological target: T1, human CB2 receptor; details: cited from earlier work; remark: listed apart in the source
human CB2 receptor [6] = biological target: T1, human CB2 receptor; details: cited from earlier work; remark: listed apart in the source
rat CB2 receptors [7] = details: cited from earlier work; remark: listed apart in the source
mouse CB2 receptors = details: cited from earlier work
[8] = system: rodents with spinal nerve ligation; details: cited from earlier work
rat CB2 receptor [9] = biological target: T2, rat CB2 receptor (Rattus norvegicus, UniProt Q9QZN9); test: GTPγ[35S] functional assay, rat CB2; format: biochemical
T2 sequence (Q9QZN9 1-360): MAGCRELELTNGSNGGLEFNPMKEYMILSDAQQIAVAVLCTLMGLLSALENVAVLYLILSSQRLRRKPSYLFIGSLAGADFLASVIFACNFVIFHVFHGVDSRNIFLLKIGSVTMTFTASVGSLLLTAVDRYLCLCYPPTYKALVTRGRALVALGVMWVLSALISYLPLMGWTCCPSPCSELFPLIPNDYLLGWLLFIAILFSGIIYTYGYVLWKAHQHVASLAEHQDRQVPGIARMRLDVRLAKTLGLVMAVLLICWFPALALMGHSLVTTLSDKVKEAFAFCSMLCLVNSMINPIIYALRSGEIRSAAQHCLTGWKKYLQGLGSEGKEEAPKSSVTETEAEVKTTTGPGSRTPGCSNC

rat CB2 receptor [10] = biological target: T2, rat CB2 receptor; test: cAMP activation assay, rat CB2; format: cell-based
human CB1 receptor [11] = biological target: T3, human CB1 receptor (Homo sapiens, UniProt P21554); test: Radioligand competitive binding assay, human CB1; details: Mean Ki Human CB1, [3H]CP 55,940 was used (footnote b)
human CB2 receptor [12] = biological target: T1, human CB2 receptor; test: Radioligand competitive binding assay, human CB2
rat CB1 receptor [13] = biological target: T4, rat CB1 receptor (Rattus norvegicus, UniProt P20272); test: Radioligand competitive binding assay, rat CB1
rat CB2 receptor [14] = biological target: T2, rat CB2 receptor; test: Radioligand competitive binding assay, rat CB2
human CB1 receptor [15] = biological target: T3, human CB1 receptor; test: GTPγ[35S] functional assay, human CB1; format: biochemical
human CB2 receptor [16] = biological target: T1, human CB2 receptor; test: GTPγ[35S] functional assay, human CB2; format: biochemical
rat CB1 receptor [17] = biological target: T4, rat CB1 receptor; test: GTPγ[35S] functional assay, rat CB1; format: biochemical
rat CB1 receptor [18] = biological target: T4, rat CB1 receptor; test: cAMP activation assay, rat CB1; format: cell-based
rat CB2 receptors [19] = test: Erk1/2; format: cell-based
paclitaxel-treated rats = test: Tactile allodynia, paclitaxel-induced neuropathic pain model in rats; format: in vivo, rat; details: IP
Method in brief: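 Male Sprague-Dawley rats (120–150 g) received paclitaxel 1.0 mg/kg IP daily for 4 days (cumulative 4 mg/kg) in 10% Cremophor EL in saline, 1 mL/kg. Baseline was taken on day 0, then daily von Frey hind-paw thresholds (≥30 min acclimation on wire mesh) until neuropathy was confirmed. The test compound was given IP, compared with vehicle-treated rats; n = 5 per group. Values were expressed as %MPE and AUC.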

[20] = system: paclitaxel-treated CB2^+/+ mice; test: Tactile allodynia, paclitaxel-induced neuropathic pain model in CB2^+/+ mice; format: in vivo, mouse; details: 10 mg/kg IP
Method in brief: (§1)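 Male CB2+/+ or CB2−/− mice (20–25 g), bred and genotyped in-house, were used in a paclitaxel-induced neuropathy model. Once allodynia was established, the test compound was given at 10 mg/kg IP. Tactile paw-withdrawal thresholds were measured with von Frey filaments after ≥30 min acclimation on a wire-mesh floor; n = 5 per group.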

[21] = system: paclitaxel-treated CB2^−/− mice; test: Tactile allodynia, paclitaxel-induced neuropathic pain model in CB2^−/− mice; format: in vivo, mouse; details: 10 mg/kg IP
Method in brief: as §1

naïve rats [22] = details: 15 mg/kg IP; historical data ref 24; cited from earlier work
naïve rats [23] = test: Open-field chamber testing; format: in vivo, rat; details: 1 mg/kg IP
central nervous system = details: IP; cited from earlier work

T3 sequence (P21554 whole entry): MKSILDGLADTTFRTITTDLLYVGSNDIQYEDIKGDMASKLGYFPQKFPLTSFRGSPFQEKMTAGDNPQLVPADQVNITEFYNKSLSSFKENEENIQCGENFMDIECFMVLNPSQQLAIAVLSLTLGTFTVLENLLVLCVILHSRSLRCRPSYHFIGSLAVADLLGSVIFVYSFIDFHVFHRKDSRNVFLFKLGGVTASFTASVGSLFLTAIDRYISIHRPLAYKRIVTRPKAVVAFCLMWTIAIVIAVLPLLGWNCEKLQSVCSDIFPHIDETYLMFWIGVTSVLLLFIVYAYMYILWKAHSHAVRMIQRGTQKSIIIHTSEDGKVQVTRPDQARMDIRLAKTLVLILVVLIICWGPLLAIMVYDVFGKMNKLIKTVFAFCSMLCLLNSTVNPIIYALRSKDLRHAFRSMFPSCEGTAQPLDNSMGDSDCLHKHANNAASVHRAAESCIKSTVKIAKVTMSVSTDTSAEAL
T4 sequence (P20272 whole entry): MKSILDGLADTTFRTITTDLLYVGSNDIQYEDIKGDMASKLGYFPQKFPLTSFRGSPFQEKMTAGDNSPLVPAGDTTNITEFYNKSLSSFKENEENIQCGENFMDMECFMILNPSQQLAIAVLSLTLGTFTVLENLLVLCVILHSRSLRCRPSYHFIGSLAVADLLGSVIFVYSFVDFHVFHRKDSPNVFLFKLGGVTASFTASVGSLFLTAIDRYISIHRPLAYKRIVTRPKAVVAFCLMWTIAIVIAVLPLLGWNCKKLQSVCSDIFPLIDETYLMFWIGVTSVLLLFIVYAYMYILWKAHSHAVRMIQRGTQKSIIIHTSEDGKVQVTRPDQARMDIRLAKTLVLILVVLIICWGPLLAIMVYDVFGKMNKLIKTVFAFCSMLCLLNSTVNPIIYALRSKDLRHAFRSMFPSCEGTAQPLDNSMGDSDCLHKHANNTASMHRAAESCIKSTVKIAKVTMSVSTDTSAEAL
T1 sequence (P34972 whole entry): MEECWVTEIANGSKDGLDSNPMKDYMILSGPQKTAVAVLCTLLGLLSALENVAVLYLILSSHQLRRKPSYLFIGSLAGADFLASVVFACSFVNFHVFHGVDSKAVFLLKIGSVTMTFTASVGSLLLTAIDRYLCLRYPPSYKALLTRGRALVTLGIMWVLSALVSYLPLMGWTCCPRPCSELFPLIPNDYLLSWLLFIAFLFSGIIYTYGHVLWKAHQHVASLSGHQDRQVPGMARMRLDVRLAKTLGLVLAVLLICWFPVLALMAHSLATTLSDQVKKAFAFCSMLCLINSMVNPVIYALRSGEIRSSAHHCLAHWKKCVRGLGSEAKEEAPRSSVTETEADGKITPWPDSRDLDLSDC

## CN1CCCCC1Cn1cc(C(=O)c2cc([N+](=O)[O-])ccc2I)c2ccccc21 (single isomer, unassigned; (+)) [(+)AM1241]
Human CB2 receptors
  Functional character at human CB2: protean agonists
Rat CB2 receptors [1]
  Functional character at rat CB2: protean agonists

## COc1ccc(C(=O)c2c(C)n(CCN3CCOCC3)c3cc(I)ccc23)cc1 [AM630, reference compound]
[2]; 5 mg/kg IP
  Effect on paw withdrawal threshold, given alone: had no effect

## CN1CCCCC1Cn1cc(C(=O)c2cc([N+](=O)[O-])ccc2I)c2ccccc21 (centres unmarked) [AM1241, (2-iodo-5-nitrophenyl)-[1-(1-methylpiperidin-2-ylmethyl)-1H-indol-3-yl]methanone]
Human CB2 receptor [3]
  Functional behaviour in fluorometric image plate reader functional assays: apparent antagonist
Human CB2 receptor [4]
  Functional behaviour in cyclase assays: neutral antagonist
Human CB2 receptor [4]; lower forskolin concentrations
  Functional behaviour in cyclase assays at lower forskolin concentrations: agonist
Human CB2 receptor [5]
  Functional behaviour in Erk activation assays: apparent agonist
Human CB2 receptor [6]
  Functional behaviour in cAMP inhibition assays, human CB2: agonist
Rat CB2 receptors [7]
  Functional behaviour in cAMP inhibition assays, rat CB2: inverse agonist
Mouse CB2 receptors
  Functional behaviour in cAMP inhibition assays, mouse CB2: inverse agonist
[8]
  Effect on tactile allodynia: attenuated tactile allodynia in a dose-related manner

## CCCCCCC(C)(C)c1ccc([C@@H]2C[C@H](O)CC[C@H]2CCCO)c(O)c1 [CP 55,940, reference compound]
Rat CB2 receptor [9]
  Functional behaviour in GTPγ[35S] assay, rat CB2: agonist activity
Rat CB2 receptor [9]; read-out: GTPγ[35S] functional assays Rat CB2 EC50, agonism
  EC50: 2.3 ± 1.8 nM
Rat CB2 receptor [9]; relative to efficacy of CP 55,940
  GTPγ[35S] functional assays Rat CB2 Emax: 112%
Rat CB2 receptor [10]
  Functional behaviour in cAMP activation assay, rat CB2: strong agonist activity
Rat CB2 receptor [10]; forskolin 10 µM, NA = not active at 1 µM
  cAMP activation assays Rat CB2 Emax: 100%

## COc1ccc2c(c1)c(CCN1CCOCC1)c(C)n2C(=O)c1cccc(Cl)c1Cl [L768242]
Human CB2 receptors
  Functional character at human CB2: protean agonists
Rat CB2 receptors [1]
  Functional character at rat CB2: protean agonists

## CCCCCCN1C(=O)/C(=N\NC(=O)c2ccccc2)c2ccccc21 [MDA19, N′-[(3Z)-1-(1-hexyl)-2-oxo-1,2-dihydro-3H-indol-3-ylidene]benzohydrazide]
Human CB1 receptor [11]
  Ki: 150 nM
Human CB2 receptor [12]
  Ki: 43.3 ± 10.3 nM
Rat CB1 receptor [13]
  Ki: 1130 ± 574 nM
Rat CB2 receptor [14]
  Ki: 16.3 ± 2.1 nM
Rat CB2 receptor [14]; from Ki values
  Affinity ratio rat CB2 over rat CB1: ~70 fold
Human CB1 receptor [15]
  EC50: 922 ± 56 nM
  Functional behaviour in GTPγ[35S] assay, human CB1: agonist
Human CB1 receptor [15]; read-out: GTPγ[35S] functional assays Human CB1 Emax
  Emax: 64.5%
Human CB2 receptor [16]
  EC50: 83 ± 19 nM
  Functional behaviour in GTPγ[35S] assay, human CB2: agonist
Human CB2 receptor [16]; read-out: GTPγ[35S] functional assays Human CB2 Emax
  Emax: 65.4%
Rat CB1 receptor [17]
  EC50: 427 ± 35 nM
  Functional behaviour in GTPγ[35S] assay, rat CB1: agonist
Rat CB1 receptor [17]; read-out: GTPγ[35S] functional assays Rat CB1 Emax
  Emax: 54%
Rat CB2 receptor [9]
  EC50: 19.7 ± 14 nM
  Functional behaviour in GTPγ[35S] assay, rat CB2: inverse agonist
Rat CB2 receptor [9]; read-out: GTPγ[35S] functional assays Rat CB2 Emax
  Emax: -42%
Rat CB1 receptor [18]
  EC50: 814 ± 83 nM
  Functional behaviour in cAMP activation assay, rat CB1: agonist
Rat CB1 receptor [18]; read-out: cAMP activation assays Rat CB1 Emax
  Emax: 89%
Rat CB2 receptor [10]
  Functional behaviour in cAMP activation assay, rat CB2: no activity
Rat CB2 receptors [19]; 200 ng/mL PTX 16 hours before 10 µM MDA19
  Activation of Erk1/2 after PTX: blocked
Rat CB2 receptors [19]; 10 µM, 30 minutes, CHO-rCB2 cells
  Functional behaviour in Erk1/2 activation (phosphorylation of Erk1/2): behaved as an agonist and induced phosphorylation of Erk1/2
Rat CB2 receptors [19]; 20 µM AM630 30 minutes before 10 µM MDA19
  Activation of Erk1/2 after AM630: blocked
[2]; 15 mg/kg IP
  Antiallodynic effects compared with 1 mg/kg WIN 55,212-2 IP: not significantly different
[2]; 15 mg/kg versus 5 mg/kg or vehicle
  Antiallodynic effect, area under the curve: significantly (P < 0.01) greater antiallodynic effect
[2]; IP
  Effect on tactile allodynia: attenuated tactile allodynia in a dose-related manner
[2]; MDA19 10 mg/kg IP, AM630 5 mg/kg IP 15 minutes before, P < 0.05
  Antiallodynic effect after pretreatment with AM630: significantly reversed
[2]; after a 15 mg/kg dose IP
  Efficacy in attenuating tactile allodynia: 70% ± 10%
paclitaxel-treated rats; versus vehicle-treated rats
  Effect on mechanical allodynia: suppressed mechanical allodynia
paclitaxel-treated rats; n = 5 per group
  %MPE paw withdrawal threshold AUC versus vehicle: significantly different (P < 0.05)
[20]
  Effect on mechanical allodynia: suppressed mechanical allodynia
  Time of peak effect for reversing mechanical allodynia: 30 min
[21]
  Effect on mechanical allodynia: had no effect
naïve rats [22]
  Effect on exploratory behavior (distance traveled, ambulatory time, vertical movements, zone entries): had no effect on exploratory behavior

## Cc1c(C(=O)c2cccc3ccccc23)c2cccc3c2n1[C@H](CN1CCOCC1)CO3 [WIN 55,212-2, reference compound]
[2]; 3 mg/kg IP
  Adverse effects: immobility and increased sensitivity to noise and handling
[2]; IP
  Effect on tactile allodynia: attenuated tactile allodynia in a dose-related manner
[2]; IP, at 15 minutes, 95% CI = 0.5–0.9 mg/kg
  ED50 tactile allodynia: 0.7 mg/kg
naïve rats [23]
  Effect on exploratory behavior (distance traveled, ambulatory time, vertical movements, zone entries): significantly decreased exploratory behavior
Central nervous system
  Doses with adverse effects in the central nervous system: > 1 mg/kg

## O=C(CCCN1CCC(O)(c2ccc(Cl)cc2)CC1)c1ccc(F)cc1 [haloperidol]
naïve rats [23]
  Effect on exploratory behavior (distance traveled, ambulatory time, vertical movements, zone entries): significantly decreased exploratory behavior

Reference: PMC3253719 (Anesthesia and Analgesia, 2010)
